ChEMBL document CHEMBL4699501, “Dihydrodibenzothiepine: Promising hydrophobic pharmacophore in the influenza cap-dependent endonuclease inhibitor” (Bioorg Med Chem Lett, 2020)
Active and inactive are the calls of the source. No cut-off for these calls is given here.

Legend:
[1] = Metabolic stability in rat liver microsomes assessed as compound remaining at 2 uM incubated for 30 mins; format: ADME, Microsome; settings: read-out: Stabilty
Procedure, shortened: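 Compound at 2 μM was incubated with rat liver microsomes at 37 °C for 30 min. The read-out is % of compound remaining.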

[2] = Clearance in iv dosed rat by LC/MS/MS analysis; format: ADME, organism-based; settings: in vivo
Procedure, shortened: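 Rats received a single intravenous dose, and plasma levels were quantified by LC/MS/MS to derive clearance. Values are the mean of duplicate experiments.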

[3] = test system: Influenza A virus; assay: Antiviral activity against Influenza A virus (A/WSN/1933(H1N1)) infected in […] MDBK cells assessed as cell protection incubated for 72 hrs; format: functional, organism-based
Procedure, shortened: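 Madin-Darby bovine kidney cells were infected with A/WSN/33 at 50 TCID50/well and incubated with compound at 37 °C in a CO2 incubator for 72 hr.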

[4] = Fraction unbound in rat serum; format: ADME, cell-free
Procedure, shortened: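 Free fraction was measured in the presence of rat serum. Values are the mean of duplicate experiments.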

[5] = Inhibition of Influenza virus Cap-dependent endonuclease; set-up: species or system Influenza A virus
[6] = test system: Influenza A virus; assay: Antiviral activity against Influenza A virus (A/WSN/1933(H1N1)) infected in mouse assessed as reduction in viral titer in lung by measuring reduction in virus infectivity in MDCK cells at 0.4 to 10 mg/kg, po administered after 5 days of infection and measured after 24 hrs; format: functional, organism-based; settings: dose mg/kg 0.4-10, time […]
Procedure, shortened: (§1)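 Mice were inoculated with A/WSN/33 at 100 TCID50/mouse. Oral dosing was twice daily (BID), starting 5 days after infection. Lung virus titer (log TCID50/mL) was determined on MDCK cells 24 h after the first dose.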

[7] = test system: Influenza A virus; assay: Antiviral activity against Influenza A virus (A/WSN/1933(H1N1)) infected in mouse assessed as reduction in viral titer in lung by measuring reduction in virus infectivity in MDCK cells at 5 mg/kg, po administered after 5 days of infection and measured after 24 hrs; format: functional, organism-based; procedure, shortened: as §1

`C[C@@H](N1CN([C@@H]2c3ccccc3SCc3c(Cl)cccc32)n2ccc(=O)c(O)c2C1=O)C(F)(F)F` gave a remaining at 0.5 h, 2 µM [1] of 102%, a clearance [2] of 7.36 mL/min/kg and an EC50 [3] of 3.04 nM. It also gave a fraction unbound [4] of 0.00293 and an IC50 [5] of 30 nM.
`C[C@@H](N1CN([C@H]2c3ccccc3CSc3ccccc32)n2ccc(=O)c(O)c2C1=O)C(F)(F)F` gave a remaining at 0.5 h, 2 µM [1] of 98.1%, a clearance [2] of 15.8 mL/min/kg and an EC50 [3] of 4.69 nM. For the same compound, the fraction unbound [4] was 0.0103.
In the case of `CC(CN(C)C)N1CN(C2c3ccccc3CSc3ccccc32)n2ccc(=O)c(O)c2C1=O` (centres undefined), the remaining at 0.5 h, 2 µM [1] is reported as 76.4%, the clearance [2] is reported as 98.7 mL/min/kg and the EC50 [3] is reported as 84.1 nM.
With `C[C@@H](N1CN([C@@H]2c3ccccc3SCc3c2ccc(F)c3F)n2ccc(=O)c(O)c2C1=O)C(F)(F)F` the remaining at 0.5 h, 2 µM [1] was 81.1%, the clearance [2] was 11 mL/min/kg and the EC50 [3] was 4.28 nM. For the same compound, the fraction unbound [4] was 0.00411, the IC50 [5] was 5.57 nM and the Activity [6] was “Active”.
In the case of `C[C@@H](N1CN([C@H]2c3ccccc3CSc3ccc(Cl)cc32)n2ccc(=O)c(O)c2C1=O)C(F)(F)F`, the EC50 [3] is reported as 70.8 nM and the IC50 [5] is reported as 24.9 nM.
For `C[C@@H](N1CN([C@@H]2c3ccccc3SCc3c(F)cccc32)n2ccc(=O)c(O)c2C1=O)C(F)(F)F`, the remaining at 0.5 h, 2 µM [1] was 91.8%, the clearance [2] was 8.37 mL/min/kg and the EC50 [3] was 3.85 nM. It also gave a fraction unbound [4] of 0.00978 and an IC50 [5] of 12.5 nM.
In the case of `[2H]C([2H])([2H])C([2H])(N1CN(C2c3ccccc3CSc3ccccc32)n2ccc(=O)c(O)c2C1=O)C([2H])([2H])[2H]` (centres undefined), the remaining at 0.5 h, 2 µM [1] is reported as 74.4%, the clearance [2] is reported as 39.1 mL/min/kg and the EC50 [3] is reported as 11.7 nM. The fraction unbound [4] was 0.0601 and the IC50 [5] was 43.4 nM.
Work on `CC(C)N1CN(C2c3ccccc3CSc3ccccc32)n2ccc(=O)c(O)c2C1=O` (racemic) yielded a remaining at 0.5 h, 2 µM [1] of 72.6%, a clearance [2] of 32.7 mL/min/kg and an EC50 [3] of 16.9 nM. The fraction unbound [4] was 0.0768.
`CC(C)N1CN(C(c2cccc(Cl)c2)c2cccc(Cl)c2)n2ccc(=O)c(O)c2C1=O` gave an EC50 [3] of 65.8 nM and an IC50 [5] of 230 nM.
Compound `COc1cccc(C(c2cccc(OC)c2)N2CN(C(C)C)C(=O)c3c(O)c(=O)ccn32)c1` has an EC50 [3] of 589 nM and an IC50 [5] of 1310 nM.
`CC(C)N1CN(C(c2ccccc2)c2ccccc2)n2ccc(=O)c(O)c2C1=O` gave an EC50 [3] of 81.6 nM and an IC50 [5] of 286 nM.
For `COCC(C)N1CN(C2c3ccccc3CSc3ccccc32)n2ccc(=O)c(O)c2C1=O` (centres undefined), the remaining at 0.5 h, 2 µM [1] was 58.6%, the clearance [2] was 49.1 mL/min/kg and the EC50 [3] was 20.7 nM. It also gave a fraction unbound [4] of 0.106 and an IC50 [5] of 57.9 nM.
Work on `C[C@H](N1CN([C@H]2c3ccccc3CSc3ccccc32)n2ccc(=O)c(O)c2C1=O)C(F)(F)F` yielded a remaining at 0.5 h, 2 µM [1] of 79.8% and an EC50 [3] of 18.6 nM.
`C[C@@H](N1CN([C@H]2c3cc(Cl)ccc3CSc3ccccc32)n2ccc(=O)c(O)c2C1=O)C(F)(F)F` gave a remaining at 0.5 h, 2 µM [1] of 94.1%, a clearance [2] of 12.4 mL/min/kg and an EC50 [3] of 4.21 nM. For the same compound, the fraction unbound [4] was 0.00514.
For `CC(C)N1CN(C2c3ccccc3COc3ccccc32)n2ccc(=O)c(O)c2C1=O` (centres undefined), the EC50 [3] was 71 nM.
`C[C@@H](N1CN([C@H]2c3ccccc3CSc3cc(Cl)ccc32)n2ccc(=O)c(O)c2C1=O)C(F)(F)F` showed a remaining at 0.5 h, 2 µM [1] of 101%, a clearance [2] of 12.2 mL/min/kg and an EC50 [3] of 21.2 nM. The fraction unbound [4] was 0.00303 and the IC50 [5] was 62.1 nM.
Compound `C[C@@H](N1CN([C@H]2c3ccccc3SCc3cccc(Cl)c32)n2ccc(=O)c(O)c2C1=O)C(F)(F)F` has a remaining at 0.5 h, 2 µM [1] of 93.3%, a clearance [2] of 19.6 mL/min/kg and an EC50 [3] of 3.52 nM. It also gave a fraction unbound [4] of 0.0179 and an IC50 [5] of 9.95 nM.
`C[C@@H](N1CN([C@@H]2c3ccccc3CSc3ccccc32)n2ccc(=O)c(O)c2C1=O)C(F)(F)F` showed an EC50 [3] of 131 nM.
With `CC(C)N1CN(C(c2cccc(C(F)(F)F)c2)c2cccc(C(F)(F)F)c2)n2ccc(=O)c(O)c2C1=O` the EC50 [3] was 386 nM and the IC50 [5] was 456 nM.
Compound `C[C@@H](N1CN([C@H]2c3ccc(F)cc3CSc3ccccc32)n2ccc(=O)c(O)c2C1=O)C(F)(F)F` has a remaining at 0.5 h, 2 µM [1] of 95.3%, a clearance [2] of 11.6 mL/min/kg and an EC50 [3] of 3.54 nM. For the same compound, the fraction unbound [4] was 0.00383 and the IC50 [5] was 12.3 nM.
With `CC(C)N1CN(C2c3ccccc3CCc3ccccc32)n2ccc(=O)c(O)c2C1=O` the EC50 [3] was 20.1 nM and the IC50 [5] was 60.1 nM.
`Cc1cccc(C(c2ccccc2)N2CN(C(C)C)C(=O)c3c(O)c(=O)ccn32)c1` (centres undefined) gave an EC50 [3] of 219 nM and an IC50 [5] of 276 nM.
Compound `C[C@@H](N1CN([C@H]2c3ccccc3CSc3c(F)cccc32)n2ccc(=O)c(O)c2C1=O)C(F)(F)F` has a remaining at 0.5 h, 2 µM [1] of 95.6%, a clearance [2] of 10.3 mL/min/kg and an EC50 [3] of 3.41 nM. For the same compound, the fraction unbound [4] was 0.00574.
In the case of `O=C1c2c(O)c(=O)ccn2N(C2c3ccccc3CSc3ccccc32)CN1C1CC1` (centres undefined), the remaining at 0.5 h, 2 µM [1] is reported as 73.7%, the clearance [2] is reported as 46 mL/min/kg and the EC50 [3] is reported as 13.7 nM. It also gave a fraction unbound [4] of 0.0783 and an IC50 [5] of 35 nM.
`C[C@@H](N1CN([C@H]2c3ccccc3CSc3cc(F)ccc32)n2ccc(=O)c(O)c2C1=O)C(F)(F)F` gave a remaining at 0.5 h, 2 µM [1] of 93.9%, a clearance [2] of 13.4 mL/min/kg and an EC50 [3] of 14.3 nM. For the same compound, the fraction unbound [4] was 0.00807.
For `C[C@@H](N1CN([C@H]2c3cc(F)ccc3CSc3ccccc32)n2ccc(=O)c(O)c2C1=O)C(F)(F)F`, the remaining at 0.5 h, 2 µM [1] was 98.9%, the clearance [2] was 21.3 mL/min/kg and the EC50 [3] was 4.68 nM. It also gave a fraction unbound [4] of 0.0129 and an IC50 [5] of 44.3 nM.
With `C[C@@H](N1CN([C@H]2c3ccc(Cl)cc3CSc3ccccc32)n2ccc(=O)c(O)c2C1=O)C(F)(F)F` the remaining at 0.5 h, 2 µM [1] was 96.1%, the clearance [2] was 5.7 mL/min/kg and the EC50 [3] was 10.5 nM. It also gave a fraction unbound [4] of 0.00117 and an IC50 [5] of 6.99 nM.
With `CC(C)N1CN(C(c2ccccc2)c2cccc(Cl)c2)n2ccc(=O)c(O)c2C1=O` (centres undefined) the EC50 [3] was 75.9 nM and the IC50 [5] was 101 nM.
Compound `C[C@@H](N1CN([C@H]2c3ccccc3CSc3ccc(F)cc32)n2ccc(=O)c(O)c2C1=O)C(F)(F)F` has a remaining at 0.5 h, 2 µM [1] of 103%, a clearance [2] of 15.4 mL/min/kg and an EC50 [3] of 8.16 nM. For the same compound, the fraction unbound [4] was 0.00975.
`Cc1ccccc1C(c1ccccc1)N1CN(C(C)C)C(=O)c2c(O)c(=O)ccn21` (centres undefined) showed an EC50 [3] of 73.4 nM and an IC50 [5] of 142 nM.
Work on `Cc1ccc(C(c2ccc(C)cc2)N2CN(C(C)C)C(=O)c3c(O)c(=O)ccn32)cc1` yielded an EC50 [3] of 440 nM and an IC50 [5] of 394 nM.
In the case of `CC(C)N1CN(C(c2ccccc2)c2ccccc2Cl)n2ccc(=O)c(O)c2C1=O` (centres undefined), the EC50 [3] is reported as 77.8 nM and the IC50 [5] is reported as 210 nM.
Work on `C[C@@H](N1CN([C@H]2c3ccccc3CSc3c(Cl)cccc32)n2ccc(=O)c(O)c2C1=O)C(F)(F)F` yielded a remaining at 0.5 h, 2 µM [1] of 92.3%, a clearance [2] of 6.78 mL/min/kg and an EC50 [3] of 13.5 nM. The fraction unbound [4] was 0.00329 and the IC50 [5] was 23.2 nM.
In the case of `CC(C)N1CN(C(c2ccccc2Cl)c2ccccc2Cl)n2ccc(=O)c(O)c2C1=O`, the EC50 [3] is reported as 48.2 nM and the IC50 [5] is reported as 37 nM.
In the case of `CCOC(=O)C1=C[C@@H](OC(CC)CC)[C@H](NC(C)=O)[C@@H](N)C1`, the Activity [7] is reported as “Active”.
With `C[C@@H](N1CN([C@H]2c3ccccc3CSc3cccc(Cl)c32)n2ccc(=O)c(O)c2C1=O)C(F)(F)F` the remaining at 0.5 h, 2 µM [1] was 85.4%, the clearance [2] was 10.2 mL/min/kg and the EC50 [3] was 18.8 nM. The fraction unbound [4] was 0.00589 and the IC50 [5] was 76.2 nM.
`C[C@@H](N1CN([C@@H]2c3ccccc3SCc3cccc(F)c32)n2ccc(=O)c(O)c2C1=O)C(F)(F)F` gave a remaining at 0.5 h, 2 µM [1] of 102%, a clearance [2] of 18 mL/min/kg and an EC50 [3] of 3.75 nM. It also gave a fraction unbound [4] of 0.012 and an IC50 [5] of 31.8 nM.
`C[C@@H](N1CN([C@H]2c3ccccc3CSc3cccc(F)c32)n2ccc(=O)c(O)c2C1=O)C(F)(F)F` gave a remaining at 0.5 h, 2 µM [1] of 97.4%, a clearance [2] of 9.09 mL/min/kg and an EC50 [3] of 15.1 nM. The fraction unbound [4] was 0.0119 and the IC50 [5] was 37.1 nM.
With `CC(C)N1CN(C(c2ccccc2)c2ccc(Cl)cc2)n2ccc(=O)c(O)c2C1=O` (centres undefined) the EC50 [3] was 94 nM and the IC50 [5] was 291 nM.
With `C[C@H](N1CN([C@@H]2c3ccccc3CSc3ccccc32)n2ccc(=O)c(O)c2C1=O)C(F)(F)F` the EC50 [3] was 21.7 nM.
Compound `O=C1c2c(O)c(=O)ccn2N(C2c3ccccc3CSc3ccccc32)CN1C(CF)CF` (centres undefined) has a remaining at 0.5 h, 2 µM [1] of 84.9%, a clearance [2] of 33.5 mL/min/kg and an EC50 [3] of 27.5 nM. The IC50 [5] was 113 nM.
